Test results as given in ChEMBL document CHEMBL4665753, “Ecdysteroid Derivatives that Reverse P-Glycoprotein-Mediated Drug Resistance” (J Nat Prod, 2020).
Active and inactive are the calls of the source. No cut-off for these calls is given here.

Key:
[1] = Cytotoxicity against human peripheral blood lymphocytes assessed as cell growth inhibition after 72 hrs by MTT assay; assay type: functional; settings: Lymphocyte
In short: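 Resting, non-PHA-stimulated lymphocytes from healthy-donor buffy coats were isolated by density-gradient centrifugation and incubated overnight in RPMI-1640 with 10% FBS. Nonadherent cells were then seeded at 5 × 10^5 cells/mL with a range of compound concentrations for 72 h. Viability was read by MTT at 560 nm. GI50 was taken as 50% proliferation inhibition from log concentration plots.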

[2] = Cytotoxicity against human peripheral blood lymphocytes assessed as cell growth inhibition after 72 hrs in presence of PHA by MTT assay; assay type: functional; settings: Lymphocyte
In short: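 Lymphocytes from healthy-donor buffy coats were isolated by density-gradient centrifugation and incubated overnight in RPMI-1640 with 10% FBS. Nonadherent cells were reseeded at 5 × 10^5 cells/mL in medium with 2.5 μg/mL PHA so they would proliferate, then exposed to a range of compound concentrations for 72 h. Viability was read by MTT at 560 nm. GI50 was taken as 50% proliferation inhibition.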

Homo sapiens [3] = species: Homo sapiens; experiment: Stimulation of P-gp ATPase activity (unknown origin) assessed as increase in ATP consumption at 10 uM relative to control; settings: filed as activator
In short: (§1)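 Luminescent P-gp-Glo assay on recombinant human P-gp in a membrane fraction (25 μg), with sodium orthovanadate (100 μM) as ATPase inhibitor. Reactions were started with 10 mM MgATP and stopped after 40 min with luciferase detection reagent; luminescence was read 60 min later. ATP consumption appears as lost luminescence. Activity is given as fold change versus untreated control, mean of three independent experiments.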

[4] = target: ATP-dependent translocase ABCB1 (Homo sapiens, UniProt P08183); experiment: Inhibition of ABCB1 in human […] cells after 2 hrs by Hoechst dye based flow cytometric analysis; assay type: cell-based
ATP-dependent translocase ABCB1, sequence (P08183 whole entry): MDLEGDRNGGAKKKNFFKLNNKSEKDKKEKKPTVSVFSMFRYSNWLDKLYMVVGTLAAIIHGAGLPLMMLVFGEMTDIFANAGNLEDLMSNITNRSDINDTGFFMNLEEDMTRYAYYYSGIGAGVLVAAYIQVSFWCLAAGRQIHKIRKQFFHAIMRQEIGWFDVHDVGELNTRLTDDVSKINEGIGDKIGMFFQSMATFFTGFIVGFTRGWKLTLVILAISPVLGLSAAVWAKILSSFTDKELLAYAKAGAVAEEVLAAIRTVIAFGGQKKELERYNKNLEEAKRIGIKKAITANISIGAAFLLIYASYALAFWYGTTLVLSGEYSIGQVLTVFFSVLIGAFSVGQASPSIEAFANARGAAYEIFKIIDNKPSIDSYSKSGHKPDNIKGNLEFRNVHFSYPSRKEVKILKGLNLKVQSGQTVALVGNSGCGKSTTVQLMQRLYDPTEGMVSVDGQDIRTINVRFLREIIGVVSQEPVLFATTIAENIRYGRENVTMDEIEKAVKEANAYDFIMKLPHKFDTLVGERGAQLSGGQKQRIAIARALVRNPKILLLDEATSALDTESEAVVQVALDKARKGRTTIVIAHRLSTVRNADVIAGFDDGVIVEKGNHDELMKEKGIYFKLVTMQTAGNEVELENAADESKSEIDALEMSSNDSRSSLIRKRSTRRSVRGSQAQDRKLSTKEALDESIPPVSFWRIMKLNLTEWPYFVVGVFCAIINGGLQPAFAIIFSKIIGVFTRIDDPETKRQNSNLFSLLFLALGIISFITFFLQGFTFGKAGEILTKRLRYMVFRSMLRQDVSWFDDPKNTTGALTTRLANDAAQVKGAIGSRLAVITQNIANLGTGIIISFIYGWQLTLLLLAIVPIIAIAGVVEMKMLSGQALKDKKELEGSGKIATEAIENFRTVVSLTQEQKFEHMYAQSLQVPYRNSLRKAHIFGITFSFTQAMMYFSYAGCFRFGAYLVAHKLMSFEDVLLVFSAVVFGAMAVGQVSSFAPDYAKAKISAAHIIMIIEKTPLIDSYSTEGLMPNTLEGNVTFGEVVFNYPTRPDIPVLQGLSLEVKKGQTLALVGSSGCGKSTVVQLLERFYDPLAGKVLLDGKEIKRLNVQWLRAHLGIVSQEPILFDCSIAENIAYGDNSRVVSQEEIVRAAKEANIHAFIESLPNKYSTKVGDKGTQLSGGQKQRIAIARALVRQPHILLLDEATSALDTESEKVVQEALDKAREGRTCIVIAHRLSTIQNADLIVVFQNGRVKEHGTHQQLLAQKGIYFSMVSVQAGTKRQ
In short: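 Medulloblastoma DAOY cells were treated with compounds at 10 μM for 2 h. Cells (10^6/mL) were stained with 5 μg/mL Hoechst 33342 in αMEM with 2% FBS for 90 min at 37 °C, then with 2 μg/mL propidium iodide at 4 °C for 10 min. Side-population cells were gated on PI-negative events on a Hoechst red vs blue plot under UV excitation, acquiring at least 30 000 live events.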

CEM/VLB100 = experiment: Synergistic antiproliferative activity against human CEM/VLB100 cells assessed as reduction in cell viability at 1:10 test compound to vinblastine after 48 hrs by MTT assay
Homo sapiens [5] = species: Homo sapiens; experiment: Stimulation of P-gp ATPase activity (unknown origin) assessed as increase in ATP consumption at 1 uM relative to control; settings: filed as activator; in short: as §1

CC(C)(O)CC[C@@H](OC(=O)c1ccccc1)[C@](C)(O)[C@H]1CC[C@@]2(O)C3=CC(=O)[C@@H]4C[C@@H](OC(=O)c5ccccc5)[C@@H](OC(=O)c5ccccc5)C[C@]4(C)[C@H]3CC[C@]12C
GI50 [1]: > 100 µM | GI50 [2]: 19.9 µM | fold change (FC) (Homo sapiens [3]): 4 | inhibition (INH) [4]: Active | Activity (CEM/VLB100): Active

COc1ccc(CCN(C)CCCC(C#N)(c2ccc(OC)c(OC)c2)C(C)C)cc1OC (stereo unspecified)
fold change (FC) (Homo sapiens [3]): 4

CC(C)(O)CC[C@H]1OC2(CCCCC2)O[C@]1(C)[C@H]1CC[C@@]2(O)C3=CC(=O)[C@@H]4C[C@H]5OC6(CCCCC6)O[C@H]5C[C@]4(C)[C@H]3CC[C@]12C
GI50 [1]: 61.7 µM | GI50 [2]: 42.8 µM | fold change (FC) (Homo sapiens [5]): 6 | inhibition (INH) [4]: Active | Activity (CEM/VLB100): Active
